# Numbered stars: 1 amine (or outer) side, 2 acyl side, 3 side chain; on linkers, the order of the positions; unused ones are H or OH. Bridge positions count the residues as written; N and C are the ends. Square brackets hold non-standard residues; d marks the D form. Peptide text beside a SMILES is read from it. X1 = O=C([C@H](CC1C=Nc2ccccc21)N[*:1])[*:2]; Nle = CCCC[C@H](N)C(=O)O; Nva = CCC[C@H](N)C(=O)O; Abu = CC[C@H](N)C(=O)O
# Biological target: Neuronal acetylcholine receptor; alpha3/beta4 (Rattus norvegicus) (UniProt P04757+P12392)
# Experiment: Antagonist activity at rat alpha3beta4 nAChR expressed in HEK293 cells assessed as inhibition of epibatadine-induced effect at 10 uM after 30 mins by fluorescent membrane potential assay relative to mecamylamine
# Assay type: cell-based
# Outline: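 Rat α3β4 nAChR stably expressed in HEK293 cells; crude, SPE-desalted individual peptides tested at 10 μM in HBSS with membrane potential blue dye, 30 min at 37 °C. Fluorescence change read after epibatidine (0.1 μM). Percent inhibition set against 10 μM mecamylamine taken as 100%.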
row,Structure (SMILES),inhibition
1,"CCC[C@@H]1NC(=O)[C@H](Cc2c[nH]c3ccccc23)NC(=O)[C@H](Cc2ccccc2)NC(=O)[C@@H]2CSSC[C@H](NC(=O)CN)C(=O)N[C@@H](CSSC[C@@H](C(=O)O)NC(=O)[C@@H]3CCCN3C1=O)C(=O)N[C@@H](CO)C(=O)N[C@@H](Cc1cnc[nH]1)C(=O)N1CCC[C@H]1C(=O)N[C@@H](CC)C(=O)N2 (H-GCCSHP[Abu]CFW[Nva]PC-OH; disulfide 2-8, 3-13)",36.2%
2,"CCCC[C@@H]1NC(=O)[C@H](CO)NC(=O)[C@@H]2CSSC[C@@H](C(=O)O)NC(=O)[C@@H]3CCCN3C(=O)[C@H](CCC)NC(=O)[C@H](Cc3c[nH]c4ccccc34)NC(=O)[C@H](Cc3ccccc3)NC(=O)[C@H](CSSC[C@H](NC(=O)CN)C(=O)N2)NC(=O)[C@H](CC)NC(=O)[C@@H]2CCCN2C1=O (H-GCCS[Nle]P[Abu]CFW[Nva]PC-OH; disulfide 2-8, 3-13)",41.1%
3,CCCC[C@@H]1NC(=O)[C@H](Cc2c[nH]c3ccccc23)NC(=O)[C@H]([C@H](C)CC)NC(=O)[C@@H]2CSSC[C@H](NC(=O)CN)C(=O)N[C@@H](CSSC[C@@H](C(=O)O)NC(=O)[C@@H]3CCCN3C1=O)C(=O)N[C@@H](CO)C(=O)N[C@@H](Cc1cnc[nH]1)C(=O)N1CCC[C@H]1C(=O)N1CCC[C@H]1C(=O)N2,10.1%
4,"CCCC[C@@H]1NC(=O)[C@H](Cc2c[nH]c3ccccc23)NC(=O)[C@H](Cc2ccccc2)NC(=O)[C@@H]2CSSC[C@H](NC(=O)CN)C(=O)N[C@@H](CSSC[C@@H](C(=O)O)NC(=O)[C@H](Cc3ccc(O)cc3)NC1=O)C(=O)N[C@@H](CO)C(=O)N[C@@H](CCCC)C(=O)N1CCC[C@H]1C(=O)N[C@@H](CC)C(=O)N2 (H-GCCS[Nle]P[Abu]CFW[Nle]YC-OH; disulfide 2-8, 3-13)",76%
5,"CCC[C@@H]1NC(=O)[C@H](Cc2c[nH]c3ccccc23)NC(=O)[C@H](Cc2ccccc2)NC(=O)[C@@H]2CSSC[C@H](NC(=O)CN)C(=O)N[C@@H](CSSC[C@@H](C(=O)O)NC(=O)[C@H](Cc3ccc(O)cc3)NC1=O)C(=O)N[C@@H](CO)C(=O)N[C@@H](Cc1cnc[nH]1)C(=O)N1CCC[C@H]1C(=O)N1CCC[C@H]1C(=O)N2 (H-GCCSHPPCFW[Nva]YC-OH; disulfide 2-8, 3-13)",47.8%
6,CCC[C@@H]1NC(=O)[C@H](Cc2c[nH]c3ccccc23)NC(=O)[C@H]([C@H](C)CC)NC(=O)[C@@H]2CSSC[C@H](NC(=O)CN)C(=O)N[C@@H](CSSC[C@@H](C(=O)O)NC(=O)[C@H](Cc3ccc(O)cc3)NC1=O)C(=O)N[C@@H](CO)C(=O)N[C@@H](Cc1cnc[nH]1)C(=O)N1CCC[C@H]1C(=O)N1CCC[C@H]1C(=O)N2,56.5%
7,"CCCC[C@@H]1NC(=O)[C@H](CC2C=Nc3ccccc32)NC(=O)[C@H](Cc2ccccc2)NC(=O)[C@@H]2CSSC[C@H](NC(=O)CN)C(=O)N[C@@H](CSSC[C@@H](C(=O)O)NC(=O)[C@@H]3CCCN3C1=O)C(=O)N[C@@H](CO)C(=O)N[C@@H](CCCC)C(=O)N1CCC[C@H]1C(=O)N[C@@H](CC)C(=O)N2 (stereo partly drawn) (H-GCCS[Nle]P[Abu]CF[X1][Nle]PC-OH; disulfide 2-8, 3-13)",22.1%
8,"CCC[C@@H]1NC(=O)[C@H](Cc2c[nH]c3ccccc23)NC(=O)[C@H](Cc2ccccc2)NC(=O)[C@@H]2CSSC[C@H](NC(=O)CN)C(=O)N[C@@H](CSSC[C@@H](C(=O)O)NC(=O)[C@@H]3CCCN3C1=O)C(=O)N[C@@H](CO)C(=O)N[C@@H](Cc1cnc[nH]1)C(=O)N1CCC[C@H]1C(=O)N1CCC[C@H]1C(=O)N2 (H-GCCSHPPCFW[Nva]PC-OH; disulfide 2-8, 3-13)",49%
9,"CCCC[C@@H]1NC(=O)[C@H](CO)NC(=O)[C@@H]2CSSC[C@@H](C(=O)O)NC(=O)[C@@H]3CCCN3C(=O)[C@H](CCC)NC(=O)[C@H](CC)NC(=O)[C@H](Cc3ccccc3)NC(=O)[C@H](CSSC[C@H](NC(=O)CN)C(=O)N2)NC(=O)[C@H](CC)NC(=O)[C@@H]2CCCN2C1=O (H-GCCS[Nle]P[Abu]CF[Abu][Nva]PC-OH; disulfide 2-8, 3-13)",40.3%
10,CCCC[C@@H]1NC(=O)[C@H](CO)NC(=O)[C@@H]2CSSC[C@@H](C(=O)O)NC(=O)[C@H](Cc3ccc(O)cc3)NC(=O)[C@H](CCC)NC(=O)[C@H](CC)NC(=O)[C@H]([C@H](C)CC)NC(=O)[C@H](CSSC[C@H](NC(=O)CN)C(=O)N2)NC(=O)[C@H](CC)NC(=O)[C@@H]2CCCN2C1=O,59.4%
11,CCCC[C@@H]1NC(=O)[C@H](Cc2c[nH]c3ccccc23)NC(=O)[C@H]([C@H](C)CC)NC(=O)[C@@H]2CSSC[C@H](NC(=O)CN)C(=O)N[C@@H](CSSC[C@@H](C(=O)O)NC(=O)[C@@H]3CCCN3C1=O)C(=O)N[C@@H](CO)C(=O)N[C@@H](CCCC)C(=O)N1CCC[C@H]1C(=O)N1CCC[C@H]1C(=O)N2,6.3%
12,CCCC[C@@H]1NC(=O)[C@H](CO)NC(=O)[C@@H]2CSSC[C@@H](C(=O)O)NC(=O)[C@@H]3CCCN3C(=O)[C@H](CCC)NC(=O)[C@H](CC)NC(=O)[C@H]([C@H](C)CC)NC(=O)[C@H](CSSC[C@H](NC(=O)CN)C(=O)N2)NC(=O)[C@H](CC)NC(=O)[C@@H]2CCCN2C1=O,19.2%
13,CCCC[C@@H]1NC(=O)[C@H](CC)NC(=O)[C@H]([C@H](C)CC)NC(=O)[C@@H]2CSSC[C@H](NC(=O)CN)C(=O)N[C@@H](CSSC[C@@H](C(=O)O)NC(=O)[C@@H]3CCCN3C1=O)C(=O)N[C@@H](CO)C(=O)N[C@@H](CCCC)C(=O)N1CCC[C@H]1C(=O)N1CCC[C@H]1C(=O)N2,31.3%
14,CCC[C@@H]1NC(=O)[C@H](CC)NC(=O)[C@H]([C@H](C)CC)NC(=O)[C@@H]2CSSC[C@H](NC(=O)CN)C(=O)N[C@@H](CSSC[C@@H](C(=O)O)NC(=O)[C@H](Cc3ccc(O)cc3)NC1=O)C(=O)N[C@@H](CO)C(=O)N[C@@H](Cc1cnc[nH]1)C(=O)N1CCC[C@H]1C(=O)N1CCC[C@H]1C(=O)N2,62.3%
15,"CCCC[C@@H]1NC(=O)[C@H](CO)NC(=O)[C@@H]2CSSC[C@@H](C(=O)O)NC(=O)[C@@H]3CCCN3C(=O)[C@H](CCC)NC(=O)[C@H](Cc3c[nH]c4ccccc34)NC(=O)[C@H](Cc3ccccc3)NC(=O)[C@H](CSSC[C@H](NC(=O)CN)C(=O)N2)NC(=O)[C@@H]2CCCN2C(=O)[C@@H]2CCCN2C1=O (H-GCCS[Nle]PPCFW[Nva]PC-OH; disulfide 2-8, 3-13)",37.1%
16,"CCCC[C@@H]1NC(=O)[C@H](CC)NC(=O)[C@H](Cc2ccccc2)NC(=O)[C@@H]2CSSC[C@H](NC(=O)CN)C(=O)N[C@@H](CSSC[C@@H](C(=O)O)NC(=O)[C@@H]3CCCN3C1=O)C(=O)N[C@@H](CO)C(=O)N[C@@H](Cc1cnc[nH]1)C(=O)N1CCC[C@H]1C(=O)N1CCC[C@H]1C(=O)N2 (H-GCCSHPPCF[Abu][Nle]PC-OH; disulfide 2-8, 3-13)",29.1%
17,"CCC[C@@H]1NC(=O)[C@H](CC)NC(=O)[C@H](Cc2ccccc2)NC(=O)[C@@H]2CSSC[C@H](NC(=O)CN)C(=O)N[C@@H](CSSC[C@@H](C(=O)O)NC(=O)[C@@H]3CCCN3C1=O)C(=O)N[C@@H](CO)C(=O)N[C@@H](Cc1cnc[nH]1)C(=O)N1CCC[C@H]1C(=O)N[C@@H](CC)C(=O)N2 (H-GCCSHP[Abu]CF[Abu][Nva]PC-OH; disulfide 2-8, 3-13)",47%
18,CCCC[C@@H]1NC(=O)[C@H](CC2C=Nc3ccccc32)NC(=O)[C@H]([C@H](C)CC)NC(=O)[C@@H]2CSSC[C@H](NC(=O)CN)C(=O)N[C@@H](CSSC[C@@H](C(=O)O)NC(=O)[C@@H]3CCCN3C1=O)C(=O)N[C@@H](CO)C(=O)N[C@@H](Cc1cnc[nH]1)C(=O)N1CCC[C@H]1C(=O)N[C@@H](CC)C(=O)N2 (stereo partly drawn),15.4%
